Test results from ChEMBL document CHEMBL1629465, “Efficient synthesis of novel 1,2,4-triazole fused acyclic and 21-28 membered macrocyclic and/or lariat macrocyclic oxaazathia crown compounds with potential antimicrobial activity” (2010).

Test system: Escherichia coli
Experiment: Antimicrobial activity against Escherichia coli RCMB 103001 at 5 mg/ml by agar diffusion technique
Assay type: functional
Conditions: read-out: DIZ
Summary of the method: (§1)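 Agar well diffusion. Test compounds and reference standard drugs were diluted to 5.0, 2.5 and 1.0 mg/mL and applied to 0.6 cm wells. Inhibition zone beyond the control was scored as 0 (no inhibition), + (0.1–0.5 cm), ++ (0.6–1.0 cm) or +++ (1.0–1.5 cm).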

Row | SMILES | zone of inhibition at 5000 µg/mL
1 | S=c1[nH]nc(-c2cccnc2)n1/N=C\c1ccccc1OCCCOc1ccccc1/C=N\n1c(-c2cccnc2)n[nH]c1=S | 0 mm
2 | Nn1c(-c2cccnc2)n[nH]c1=S | 1 mm

Test system: Candida albicans
Experiment: Antimicrobial activity against Candida albicans RCMB 005003 at 2.5 mg/ml by agar diffusion technique
Assay type: functional
Conditions: read-out: DIZ
Summary of the method: as §1

Row | SMILES | zone of inhibition at 2500 µg/mL
3 | S=c1[nH]nc(-c2cccnc2)n1/N=C\c1ccccc1OCCCOc1ccccc1/C=N\n1c(-c2cccnc2)n[nH]c1=S | 0 mm
4 | Nn1c(-c2cccnc2)n[nH]c1=S | 0 mm

Test system: Syncephalastrum racemosum
Experiment: Antimicrobial activity against Syncephalastrum racemosum RCMB 016001 at 5 mg/ml by agar diffusion technique
Assay type: functional
Conditions: read-out: DIZ
Summary of the method: as §1

Row | SMILES | zone of inhibition at 5000 µg/mL
5 | S=c1[nH]nc(-c2cccnc2)n1/N=C\c1ccccc1OCCCOc1ccccc1/C=N\n1c(-c2cccnc2)n[nH]c1=S | 1 mm
6 | Nn1c(-c2cccnc2)n[nH]c1=S | 0 mm

Test system: Penicillium italicum
Experiment: Antimicrobial activity against Penicillium italicum RCMB 001018 at 1 mg/ml by agar diffusion technique
Assay type: functional
Conditions: read-out: DIZ
Summary of the method: as §1

Row | SMILES | zone of inhibition at 1000 µg/mL
7 | S=c1[nH]nc(-c2cccnc2)n1/N=C\c1ccccc1OCCCOc1ccccc1/C=N\n1c(-c2cccnc2)n[nH]c1=S | 0 mm
8 | Nn1c(-c2cccnc2)n[nH]c1=S | 0 mm

Test system: Escherichia coli
Experiment: Antimicrobial activity against Escherichia coli RCMB 103001 at 1 mg/ml by agar diffusion technique
Assay type: functional
Conditions: read-out: DIZ
Summary of the method: as §1

Row | SMILES | zone of inhibition at 1000 µg/mL
9 | S=c1[nH]nc(-c2cccnc2)n1/N=C\c1ccccc1OCCCOc1ccccc1/C=N\n1c(-c2cccnc2)n[nH]c1=S | 0 mm
10 | Nn1c(-c2cccnc2)n[nH]c1=S | 0 mm

Test system: Pseudomonas aeruginosa
Experiment: Antimicrobial activity against Pseudomonas aeruginosa RCMB 102002 at 5 mg/ml by agar diffusion technique
Assay type: functional
Conditions: read-out: DIZ
Summary of the method: as §1

Row | SMILES | zone of inhibition at 5000 µg/mL
11 | S=c1[nH]nc(-c2cccnc2)n1/N=C\c1ccccc1OCCCOc1ccccc1/C=N\n1c(-c2cccnc2)n[nH]c1=S | 0 mm
12 | Nn1c(-c2cccnc2)n[nH]c1=S | 0 mm

Test system: Syncephalastrum racemosum
Experiment: Antimicrobial activity against Syncephalastrum racemosum RCMB 016001 at 1 mg/ml by agar diffusion technique
Assay type: functional
Conditions: read-out: DIZ
Summary of the method: as §1

Row | SMILES | zone of inhibition at 1000 µg/mL
13 | S=c1[nH]nc(-c2cccnc2)n1/N=C\c1ccccc1OCCCOc1ccccc1/C=N\n1c(-c2cccnc2)n[nH]c1=S | 0 mm
14 | Nn1c(-c2cccnc2)n[nH]c1=S | 0 mm

Test system: Staphylococcus aureus
Experiment: Antimicrobial activity against Staphylococcus aureus RCMB 106001 at 1 mg/ml by agar diffusion technique
Assay type: functional
Conditions: read-out: DIZ
Summary of the method: as §1

Row | SMILES | zone of inhibition at 1000 µg/mL
15 | S=c1[nH]nc(-c2cccnc2)n1/N=C\c1ccccc1OCCCOc1ccccc1/C=N\n1c(-c2cccnc2)n[nH]c1=S | 0 mm
16 | Nn1c(-c2cccnc2)n[nH]c1=S | 0 mm

Test system: Aspergillus fumigatus
Experiment: Antimicrobial activity against Aspergillus fumigatus RCMB 002008 at 5 mg/ml by agar diffusion technique
Assay type: functional
Conditions: read-out: DIZ
Summary of the method: as §1

Row | SMILES | zone of inhibition at 5000 µg/mL
17 | S=c1[nH]nc(-c2cccnc2)n1/N=C\c1ccccc1OCCCOc1ccccc1/C=N\n1c(-c2cccnc2)n[nH]c1=S | 0 mm
18 | Nn1c(-c2cccnc2)n[nH]c1=S | 0 mm

Test system: Staphylococcus aureus
Experiment: Antimicrobial activity against Staphylococcus aureus RCMB 106001 at 2.5 mg/ml by agar diffusion technique
Assay type: functional
Conditions: read-out: DIZ
Summary of the method: as §1

Row | SMILES | zone of inhibition at 2500 µg/mL
19 | S=c1[nH]nc(-c2cccnc2)n1/N=C\c1ccccc1OCCCOc1ccccc1/C=N\n1c(-c2cccnc2)n[nH]c1=S | 1 mm
20 | Nn1c(-c2cccnc2)n[nH]c1=S | 0 mm

Test system: Syncephalastrum racemosum
Experiment: Antimicrobial activity against Syncephalastrum racemosum RCMB 016001 at 2.5 mg/ml by agar diffusion technique
Assay type: functional
Conditions: read-out: DIZ
Summary of the method: as §1

Row | SMILES | zone of inhibition at 2500 µg/mL
21 | S=c1[nH]nc(-c2cccnc2)n1/N=C\c1ccccc1OCCCOc1ccccc1/C=N\n1c(-c2cccnc2)n[nH]c1=S | 1 mm
22 | Nn1c(-c2cccnc2)n[nH]c1=S | 0 mm

Test system: Aspergillus fumigatus
Experiment: Antimicrobial activity against Aspergillus fumigatus RCMB 002008 at 2.5 mg/ml by agar diffusion technique
Assay type: functional
Conditions: read-out: DIZ
Summary of the method: as §1

Row | SMILES | zone of inhibition at 2500 µg/mL
23 | S=c1[nH]nc(-c2cccnc2)n1/N=C\c1ccccc1OCCCOc1ccccc1/C=N\n1c(-c2cccnc2)n[nH]c1=S | 0 mm
24 | Nn1c(-c2cccnc2)n[nH]c1=S | 0 mm

Test system: Pseudomonas aeruginosa
Experiment: Antimicrobial activity against Pseudomonas aeruginosa RCMB 102002 at 1 mg/ml by agar diffusion technique
Assay type: functional
Conditions: read-out: DIZ
Summary of the method: as §1

Row | SMILES | zone of inhibition at 1000 µg/mL
25 | S=c1[nH]nc(-c2cccnc2)n1/N=C\c1ccccc1OCCCOc1ccccc1/C=N\n1c(-c2cccnc2)n[nH]c1=S | 0 mm
26 | Nn1c(-c2cccnc2)n[nH]c1=S | 0 mm

Test system: Pseudomonas aeruginosa
Experiment: Antimicrobial activity against Pseudomonas aeruginosa RCMB 102002 at 2.5 mg/ml by agar diffusion technique
Assay type: functional
Conditions: read-out: DIZ
Summary of the method: as §1

Row | SMILES | zone of inhibition at 2500 µg/mL
27 | S=c1[nH]nc(-c2cccnc2)n1/N=C\c1ccccc1OCCCOc1ccccc1/C=N\n1c(-c2cccnc2)n[nH]c1=S | 0 mm
28 | Nn1c(-c2cccnc2)n[nH]c1=S | 0 mm

Test system: Bacillus subtilis
Experiment: Antimicrobial activity against Bacillus subtilis RCMB 101001 at 1 mg/ml by agar diffusion technique
Assay type: functional
Conditions: read-out: DIZ
Summary of the method: as §1

Row | SMILES | zone of inhibition at 1000 µg/mL
29 | S=c1[nH]nc(-c2cccnc2)n1/N=C\c1ccccc1OCCCOc1ccccc1/C=N\n1c(-c2cccnc2)n[nH]c1=S | 1 mm
30 | Nn1c(-c2cccnc2)n[nH]c1=S | 0 mm

Test system: Escherichia coli
Experiment: Antimicrobial activity against Escherichia coli RCMB 103001 at 2.5 mg/ml by agar diffusion technique
Assay type: functional
Conditions: read-out: DIZ
Summary of the method: as §1

Row | SMILES | zone of inhibition at 2500 µg/mL
31 | S=c1[nH]nc(-c2cccnc2)n1/N=C\c1ccccc1OCCCOc1ccccc1/C=N\n1c(-c2cccnc2)n[nH]c1=S | 0 mm
32 | Nn1c(-c2cccnc2)n[nH]c1=S | 0 mm

Test system: Staphylococcus aureus
Experiment: Antimicrobial activity against Staphylococcus aureus RCMB 106001 at 5 mg/ml by agar diffusion technique
Assay type: functional
Conditions: read-out: DIZ
Summary of the method: as §1

Row | SMILES | zone of inhibition at 5000 µg/mL
33 | S=c1[nH]nc(-c2cccnc2)n1/N=C\c1ccccc1OCCCOc1ccccc1/C=N\n1c(-c2cccnc2)n[nH]c1=S | 1 mm
34 | Nn1c(-c2cccnc2)n[nH]c1=S | 0 mm

Test system: Bacillus subtilis
Experiment: Antimicrobial activity against Bacillus subtilis RCMB 101001 at 5 mg/ml by agar diffusion technique
Assay type: functional
Conditions: read-out: DIZ
Summary of the method: as §1

Row | SMILES | zone of inhibition at 5000 µg/mL
35 | S=c1[nH]nc(-c2cccnc2)n1/N=C\c1ccccc1OCCCOc1ccccc1/C=N\n1c(-c2cccnc2)n[nH]c1=S | 1 mm
36 | Nn1c(-c2cccnc2)n[nH]c1=S | 0 mm

Test system: Candida albicans
Experiment: Antimicrobial activity against Candida albicans RCMB 005003 at 1 mg/ml by agar diffusion technique
Assay type: functional
Conditions: read-out: DIZ
Summary of the method: as §1

Row | SMILES | zone of inhibition at 1000 µg/mL
37 | S=c1[nH]nc(-c2cccnc2)n1/N=C\c1ccccc1OCCCOc1ccccc1/C=N\n1c(-c2cccnc2)n[nH]c1=S | 0 mm
38 | Nn1c(-c2cccnc2)n[nH]c1=S | 0 mm

Test system: Candida albicans
Experiment: Antimicrobial activity against Candida albicans RCMB 005003 at 5 mg/ml by agar diffusion technique
Assay type: functional
Conditions: read-out: DIZ
Summary of the method: as §1

Row | SMILES | zone of inhibition at 5000 µg/mL
39 | S=c1[nH]nc(-c2cccnc2)n1/N=C\c1ccccc1OCCCOc1ccccc1/C=N\n1c(-c2cccnc2)n[nH]c1=S | 0 mm
40 | Nn1c(-c2cccnc2)n[nH]c1=S | 0 mm

Test system: Penicillium italicum
Experiment: Antimicrobial activity against Penicillium italicum RCMB 001018 at 2.5 mg/ml by agar diffusion technique
Assay type: functional
Conditions: read-out: DIZ
Summary of the method: as §1

Row | SMILES | zone of inhibition at 2500 µg/mL
41 | S=c1[nH]nc(-c2cccnc2)n1/N=C\c1ccccc1OCCCOc1ccccc1/C=N\n1c(-c2cccnc2)n[nH]c1=S | 0 mm
42 | Nn1c(-c2cccnc2)n[nH]c1=S | 0 mm

Test system: Penicillium italicum
Experiment: Antimicrobial activity against Penicillium italicum RCMB 001018 at 5 mg/ml by agar diffusion technique
Assay type: functional
Conditions: read-out: DIZ
Summary of the method: as §1

Row | SMILES | zone of inhibition at 5000 µg/mL
43 | S=c1[nH]nc(-c2cccnc2)n1/N=C\c1ccccc1OCCCOc1ccccc1/C=N\n1c(-c2cccnc2)n[nH]c1=S | 0 mm
44 | Nn1c(-c2cccnc2)n[nH]c1=S | 1 mm

Test system: Aspergillus fumigatus
Experiment: Antimicrobial activity against Aspergillus fumigatus RCMB 002008 at 1 mg/ml by agar diffusion technique
Assay type: functional
Conditions: read-out: DIZ
Summary of the method: as §1

Row | SMILES | zone of inhibition at 1000 µg/mL
45 | S=c1[nH]nc(-c2cccnc2)n1/N=C\c1ccccc1OCCCOc1ccccc1/C=N\n1c(-c2cccnc2)n[nH]c1=S | 0 mm
46 | Nn1c(-c2cccnc2)n[nH]c1=S | 0 mm

Test system: Bacillus subtilis
Experiment: Antimicrobial activity against Bacillus subtilis RCMB 101001 at 2.5 mg/ml by agar diffusion technique
Assay type: functional
Conditions: read-out: DIZ
Summary of the method: as §1

Row | SMILES | zone of inhibition at 2500 µg/mL
47 | S=c1[nH]nc(-c2cccnc2)n1/N=C\c1ccccc1OCCCOc1ccccc1/C=N\n1c(-c2cccnc2)n[nH]c1=S | 1 mm
48 | Nn1c(-c2cccnc2)n[nH]c1=S | 0 mm
